pIC50: −log10 of the molar value.
How the values were obtained:
[1] = Antiplatelet activity in rabbit platelet rich plasma assessed as inhibition of ADP-induced aggregation at 1 mM treated for 5 mins before ADP challenge by turbidimetry; format: functional; conditions: Oryctolagus cuniculus
In short: (§1)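 Rabbit PRP (low-speed spin 500 rpm 10 min; PPP from 3000 rpm 10 min as reference) pre-treated in duplicate with vehicle, reference drug or compound for 5 min, then ADP 10 µM final at 37 °C for 5 min. Aggregation followed by optical density (Born turbidimetry). % inhibition versus vehicle-treated ADP-exposed controls; IC50 by nonlinear regression, top concentration 1.0 mM. Mean ± S.D., n = 4.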

[2] = Antiplatelet activity in rabbit platelet rich plasma assessed as inhibition of ADP-induced aggregation treated for 5 mins before ADP challenge by turbidimetry; format: functional; conditions: Oryctolagus cuniculus; in short: as §1
[3] = Induction of NO release from the compound in phosphate buffer at pH 7.4 at 0.1 mM incubated for 15 to 300 mins measured every 15 mins for 120 mins and every 30 mins for remaining time by Griess assay; format: physicochemical; conditions: pH 7.4, 100 µM
In short: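 Compound at 0.1 mM in PBS pH 7.4 containing 2% DMSO and 5.0 mM L-cysteine, incubated at 37 °C for 15–300 min. Sampled every 15 min up to 120 min, then every 30 min. Samples (2 mL) mixed with Griess reagent, 37 °C 10 min, absorbance at 540 nm. NO quantified against nitrite standards; means per time point.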

[4] = Antiplatelet activity in rabbit platelet rich plasma assessed as inhibition of ADP-induced aggregation at 1 mM treated for 5 mins before ADP challenge by turbidimetry in presence of endogenous NO scavenger hemoglobin; format: functional; conditions: Oryctolagus cuniculus
In short: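 Rabbit PRP exposed to compound at 1.0 mM for 5 min at 37 °C together with hemoglobin 20 µM (NO scavenger), then challenged with ADP 10 µM. Aggregation monitored turbidimetrically. Inhibition relative to vehicle-treated ADP-exposed controls. Mean ± SD from several independent experiments; Student's t test.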

[5] = Aqueous solubility of the compound; format: physicochemical; conditions: buffer

Row | Activity [3] [µg/mL] | Compound | inhibition at 1000 µM [1] [%] | other results
1 | 0.027 | CCCCC(OC(C)=O)c1ccccc1C(=O)Oc1ccc(/C=C/C(=O)NCC(C)O[N+](=O)[O-])cc1OC (centres undefined) |  | 
2 | 0.043 | CCCCC(OC(=O)CN1CCOCC1)c1ccccc1C(=O)Oc1ccc(/C=C/C(=O)NCCO[N+](=O)[O-])cc1.Cl (centres undefined) |  | 
3 | 0.06 | CCCCC(OC(=O)CN1CCCCC1)c1ccccc1C(=O)Oc1ccc(/C=C/C(=O)NCCO[N+](=O)[O-])cc1OC.Cl (centres undefined) | 83 | pIC50 [2]: 4.40

More lines, now with the values behind:

Row | Compound | Activity [3] [µg/mL] | inhibition at 1000 µM [1] [%] | other results
4 | COc1cc(/C=C/C(=O)NCCO[N+](=O)[O-])ccc1O |  | 51.3 | 
5 | CCCCC(OC(=O)CN(CC)CC)c1ccccc1C(=O)Oc1ccc(/C=C/C(=O)NCCO[N+](=O)[O-])cc1OC.Cl (centres undefined) | 0.057 | 83 | pIC50 [2]: 4.26; inhibition at 1000 µM [4]: 54.4%; solubility [5]: soluble
6 | CCCCC(OC(=O)CN(CC)CC)c1ccccc1C(=O)Oc1ccc(/C=C/C(=O)NCCCO[N+](=O)[O-])cc1.Cl (centres undefined) |  | 82.1 | solubility [5]: soluble
7 | CCCCC(OC(=O)CN1CCCCC1)c1ccccc1C(=O)Oc1ccc(/C=C/C(=O)NCCO[N+](=O)[O-])cc1.Cl (centres undefined) |  | 82.4 | solubility [5]: soluble
8 | CCCCC1OC(=O)c2ccccc21 (racemic) [RAC-3-N-BUTYLPHTHALIDE] |  | 67.8 | 
9 | CCCCC(OC(=O)CN(CC)CC)c1ccccc1C(=O)O (centres undefined) |  | 67.2 | 
10 | CCCCC(OC(C)=O)c1ccccc1C(=O)Oc1ccc(/C=C/C(=O)NCCO[N+](=O)[O-])cc1 (centres undefined) | 0.022 |  | 
11 | CC(=O)Oc1ccccc1C(=O)O [ASPIRIN] |  | 68.5 | 

From ChEMBL document CHEMBL1799981, “Synthesis and evaluation of nitric oxide-releasing derivatives of 3-n-butylphthalide as anti-platelet agents” (Bioorg Med Chem Lett, 2011)
